# Measurements reported in ChEMBL document CHEMBL1124240, “Substrate analogue inhibitors of the IgA1 proteinases from Neisseria gonorrhoeae” (J Med Chem, 1988).
# “And” between values parts separate entries of the source, which are not always exact repeats. Equal entries are not always repeated. Bridge positions count the residues as written; N and C are the ends. Peptide text beside a SMILES is read from it. I, II: the chains in the order shown.
# Target: T1, IgA-specific serine endopeptidase autotransporter (Neisseria gonorrhoeae, UniProt P09790)
# T1 sequence (P09790 whole entry): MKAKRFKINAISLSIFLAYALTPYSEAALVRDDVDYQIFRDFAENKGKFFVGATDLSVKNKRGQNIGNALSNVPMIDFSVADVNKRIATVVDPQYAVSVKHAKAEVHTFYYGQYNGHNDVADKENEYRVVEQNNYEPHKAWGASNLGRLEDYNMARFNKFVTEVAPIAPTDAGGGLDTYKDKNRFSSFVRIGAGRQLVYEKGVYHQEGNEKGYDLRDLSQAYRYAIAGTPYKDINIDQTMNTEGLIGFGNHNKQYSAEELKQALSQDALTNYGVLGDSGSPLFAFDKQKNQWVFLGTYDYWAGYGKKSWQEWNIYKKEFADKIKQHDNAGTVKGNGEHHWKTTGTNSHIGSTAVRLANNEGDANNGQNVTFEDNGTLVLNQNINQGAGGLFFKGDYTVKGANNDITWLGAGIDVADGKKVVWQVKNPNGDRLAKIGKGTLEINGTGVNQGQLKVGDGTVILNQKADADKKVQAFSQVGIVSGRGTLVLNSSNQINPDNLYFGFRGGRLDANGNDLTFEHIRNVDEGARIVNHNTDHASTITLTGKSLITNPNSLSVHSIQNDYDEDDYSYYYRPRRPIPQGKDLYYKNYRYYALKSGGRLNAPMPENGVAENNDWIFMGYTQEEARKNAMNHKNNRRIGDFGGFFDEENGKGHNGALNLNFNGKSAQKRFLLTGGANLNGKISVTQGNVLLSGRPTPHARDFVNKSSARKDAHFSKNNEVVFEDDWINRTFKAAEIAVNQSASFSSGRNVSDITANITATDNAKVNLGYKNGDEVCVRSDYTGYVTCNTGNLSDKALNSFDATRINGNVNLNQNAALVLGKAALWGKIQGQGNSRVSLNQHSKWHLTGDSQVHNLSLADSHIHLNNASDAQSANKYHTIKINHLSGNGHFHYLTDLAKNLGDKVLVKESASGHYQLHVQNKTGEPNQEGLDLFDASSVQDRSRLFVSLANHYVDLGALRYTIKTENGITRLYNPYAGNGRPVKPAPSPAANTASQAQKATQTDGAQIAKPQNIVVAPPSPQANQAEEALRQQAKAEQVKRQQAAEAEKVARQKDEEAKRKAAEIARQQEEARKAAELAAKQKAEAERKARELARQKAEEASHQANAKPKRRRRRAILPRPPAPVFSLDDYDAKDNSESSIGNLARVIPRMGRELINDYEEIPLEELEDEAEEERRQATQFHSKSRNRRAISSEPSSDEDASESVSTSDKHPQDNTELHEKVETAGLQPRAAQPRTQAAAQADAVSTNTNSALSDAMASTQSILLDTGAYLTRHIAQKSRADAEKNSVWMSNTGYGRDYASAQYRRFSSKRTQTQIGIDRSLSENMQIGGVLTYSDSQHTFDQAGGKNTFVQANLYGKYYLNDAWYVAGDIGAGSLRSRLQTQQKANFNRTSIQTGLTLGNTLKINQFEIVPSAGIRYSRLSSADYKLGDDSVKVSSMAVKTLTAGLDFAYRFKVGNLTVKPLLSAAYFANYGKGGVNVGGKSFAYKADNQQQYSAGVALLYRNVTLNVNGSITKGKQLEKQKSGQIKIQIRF
# Experiment: Tested for inhibitory activity against IgA1 proteinase assayed in 40% TFE
# In short: (§1)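 Buffer contained 40% trifluoroethanol to dissolve the peptide. Type 1 and type 2 N. gonorrhoeae IgA1 proteinases (partially purified) were preincubated with inhibitor for 30 min at 37 °C, then cleaved 125I-labelled monomeric human IgA1. Samples were taken every 10 min over 30 min, boiled and run on SDS-PAGE. Fd/Fc/α-chain segment counts gave percent cleavage, and the rate was taken from the slope.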
row,Compound,IC50 [µM]
1,CC(=O)N[C@H](C(=O)N1CCC[C@H]1C(=O)N1CCC[C@H]1C(=O)N[C@@H](CSSC[C@H](NC(=O)[C@@H]1CCCN1C(=O)[C@@H]1CCCN1C(=O)[C@@H](NC(C)=O)[C@@H](C)O)C(=O)N1CCC[C@H]1C(=O)N[C@@H](CO)C(=O)N1CCC[C@H]1C(=O)N[C@@H](CO)C(N)=O)C(=O)N1CCC[C@H]1C(=O)N[C@@H](CO)C(=O)N1CCC[C@H]1C(=O)N[C@@H](CO)C(N)=O)[C@@H](C)O (I: Ac-TPPCPSPS-NH2 / II: Ac-TPPCPSPS-NH2; disulfide I:4-II:4),170

# Target: T1, IgA-specific serine endopeptidase autotransporter
# Experiment: Tested for inhibitory activity against IgA1 proteinase in 40% TFE
# In short: as §1
row,Compound,IC50 [µM]
1,CC(=O)N[C@H](C(=O)N1CCC[C@H]1C(=O)N1CCC[C@H]1C(=O)N[C@@H](CSSC[C@H](NC(=O)[C@@H]1CCCN1C(=O)[C@@H]1CCCN1C(=O)[C@@H](NC(C)=O)[C@@H](C)O)C(=O)N1CCC[C@H]1C(=O)N[C@@H](CO)C(=O)N1CCC[C@H]1C(=O)N[C@@H](CO)C(N)=O)C(=O)N1CCC[C@H]1C(=O)N[C@@H](CO)C(=O)N1CCC[C@H]1C(=O)N[C@@H](CO)C(N)=O)[C@@H](C)O (I: Ac-TPPCPSPS-NH2 / II: Ac-TPPCPSPS-NH2; disulfide I:4-II:4),200

# Target: IgA-specific serine endopeptidase autotransporter (Neisseria gonorrhoeae) (UniProt P09790)
# Sequence (P09790 whole entry): as above
# Experiment: Percent inhibition was tested against IgA1 proteinase at 0.30 mM
# In short: (§2)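 Type 1 and type 2 IgA1 proteinases from N. gonorrhoeae, partially purified from cell-free defined-medium cultures and stored at -70 °C. Peptides were in 0.05 M Tris-HCl, pH 7.5, and preincubated with enzyme for 30 min at 37 °C. Substrate was monoclonal monomeric human serum IgA1, 125I-labelled. Samples were taken at 10-min intervals over 30 min and run on SDS-PAGE with autoradiography. Fd, Fc and uncleaved α-chain bands were counted, and the rate came from the slope of percent cleavage versus time.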
row,Compound,inhibition [%]
1,C[C@H](O)[C@H](NC(=O)[C@@H]1CCCN1C(=O)[C@@H]1CCCN1C(=O)[C@@H](N)[C@@H](C)O)C(=O)N1CCC[C@H]1C(=O)N[C@@H](CO)C(=O)N1CCC[C@H]1C(=O)N[C@@H](CO)C(=O)N[C@H](C(=O)N1CCC[C@H]1C(=O)N1CCC[C@H]1C(=O)N[C@H](C(=O)N1CCC[C@H]1C(=O)N[C@@H](CO)N1CCC[C@H]1C(=O)N[C@@H](CO)C(=O)O)[C@@H](C)O)[C@H](C)O,19

# Target: IgA-specific serine endopeptidase autotransporter (Neisseria gonorrhoeae) (UniProt P09790)
# Experiment: Tested for inhibitory activity against IgA1 proteinase at >2 mM
# In short: as §2
row,Compound,inhibition [%]
1,CC(=O)N[C@H](C(=O)N1CCC[C@H]1C(=O)N1CCC[C@H]1C(=O)N[C@H](C(=O)N1CCC[C@H]1C(=O)N[C@@H](CSSC[C@H](NC(=O)[C@@H]1CCCN1C(=O)[C@@H](NC(=O)[C@@H]1CCCN1C(=O)[C@@H]1CCCN1C(=O)[C@@H](NC(C)=O)[C@@H](C)O)[C@@H](C)O)C(=O)N1CCC[C@H]1C(=O)N[C@@H](CO)C(N)=O)C(=O)N1CCC[C@H]1C(=O)N[C@@H](CO)C(N)=O)[C@H](C)O)[C@@H](C)O,0

# Target: T1, IgA-specific serine endopeptidase autotransporter
# Experiment: Tested for inhibitory activity against IgA1 proteinase
# In short: as §2
row,Compound,IC50
1,Ac-TPPTPSPS-NH2,9350 µM and 6680 µM
2,H-TPPTPSPSTPPTPSPS-OH,310 µM
3,H-TPPTPSPS-NH2,400 µM and 180 µM
4,H-TPPTPSPS-OH,260 µM and 500 µM
5,CC(=O)N[C@H](C(=O)N1CCC[C@H]1C(=O)N1CCC[C@H]1C(=O)N[C@H](C(=O)N1CCC[C@H]1C(=O)N[C@@H](CO)C(=O)N1CCC[C@H]1C(=O)N[C@@H](CSSC[C@H](NC(=O)[C@@H]1CCCN1C(=O)[C@H](CO)NC(=O)[C@@H]1CCCN1C(=O)[C@@H](NC(=O)[C@@H]1CCCN1C(=O)[C@@H]1CCCN1C(=O)[C@@H](NC(C)=O)[C@@H](C)O)[C@@H](C)O)C(N)=O)C(N)=O)[C@@H](C)O)[C@@H](C)O,3300 µM
6,CC(=O)N[C@@H](CSSC[C@H](NC(C)=O)C(=O)N1CCC[C@H]1C(=O)N1CCC[C@H]1C(=O)N[C@H](C(=O)N1CCC[C@H]1C(=O)N[C@@H](CO)C(=O)N1CCC[C@H]1C(=O)N[C@@H](CO)C(N)=O)[C@@H](C)O)C(=O)N1CCC[C@H]1C(=O)N1CCC[C@H]1C(=O)N[C@H](C(=O)N1CCC[C@H]1C(=O)N[C@@H](CO)C(=O)N1CCC[C@H]1C(=O)N[C@@H](CO)C(N)=O)[C@@H](C)O (I: Ac-CPPTPSPS-NH2 / II: Ac-CPPTPSPS-NH2; disulfide I:1-II:1),1810 µM and 3450 µM
7,Ac-TPPTPSPS-OH,1570 µM and 510 µM
8,Ac-TPPTPCPS-NH2,200 µM and 50 µM
9,Ac-CPPTPSPS-NH2,310 µM and 120 µM
10,Ac-TPPTPSPC-NH2,1030 µM and 490 µM
11,CC(=O)N[C@H](C(=O)N1CCC[C@H]1C(=O)N1CCC[C@H]1C(=O)N[C@H](C(=O)N1CCC[C@H]1C(=O)N[C@@H](CSSC[C@H](NC(=O)[C@@H]1CCCN1C(=O)[C@@H](NC(=O)[C@@H]1CCCN1C(=O)[C@@H]1CCCN1C(=O)[C@@H](NC(C)=O)[C@@H](C)O)[C@@H](C)O)C(=O)N1CCC[C@H]1C(=O)N[C@@H](CO)C(N)=O)C(=O)N1CCC[C@H]1C(=O)N[C@@H](CO)C(N)=O)[C@@H](C)O)[C@@H](C)O,5150 µM
